We go through 5 molecules from ChEMBL document CHEMBL1799990, “Triazole and dihydroimidazole alkaloids from the marine sediment-derived fungus Penicillium paneum SD-44” (J Nat Prod, 2011).

One may read the pIC50 as the IC50 on a negative log10 scale, so that one unit is a factor of ten. The low end stands for a large IC50, the high end for a small IC50.

pIC50: −log10 of the molar value. Active and inactive are the calls of the source. The rule behind the calls is not given here.

In one experiment the test system is SMMC-7721. In words: Cytotoxicity against human SMMC7721 cells. The class given is functional, cell-based.
A further experiment relates to Bel-7402. Kind of experiment: Cytotoxicity against human Bel7402 cells. In kind it is functional, cell-based.
Another experiment has as its system A549. In words: Cytotoxicity against human A549 cells. The class given is functional, cell-based.
The next experiment deals with Aspergillus niger. Kind of experiment: Antifungal activity against Aspergillus niger by disk diffusion method. In kind it is functional, organism-based. The essentials: (§1)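 Disk diffusion assay against the five plant-pathogenic fungi, run alongside amphotericin B as the positive control.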
A general note: Agar diffusion results depend on both activity and mobility in agar.

A further experiment concerns Staphylococcus aureus. In words: Antibacterial activity against Staphylococcus aureus by disk diffusion method. In kind it is functional, organism-based. An outline of the steps: (§2)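 Disk diffusion assay against the two bacteria, run alongside chloramphenicol as the positive control.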
Experiment [1] relates to Fusarium oxysporum f. sp. vasinfectum. Kind of experiment: Antifungal activity against Fusarium oxysporum f. sp. vasinfectum by disk diffusion method. In kind it is functional, organism-based. The essentials: as §1
In a further experiment the test system is Alternaria brassicae. In words: Antifungal activity against Alternaria brassicae by disk diffusion method. The class given is functional. An outline of the steps: as §1
Experiment [2] in a line: Antifungal activity against Coniella diplodiella by disk diffusion method. The class given is functional. The essentials:
as §1

The test system of experiment [3] is Botryosphaeria berengeriana. Kind of experiment: Antifungal activity against Physalospora pyricola by disk diffusion method. In kind it is functional, organism-based. The essentials: as §1
A further experiment deals with Escherichia coli. Kind of experiment: Antibacterial activity against Escherichia coli by disk diffusion method. The class given is functional, organism-based. The essentials: as §2

`O=c1[nH]cc(F)c(=O)[nH]1` [FLUOROURACIL]: the pIC50 in the experiment on SMMC-7721 was 4.89; in the experiment with Bel-7402 it was 4.66; in the experiment with A549, 4.86.

For `O=C1N[C@H]2[C@H](c3ccc(O)cc3)N=CN2c2ccccc21`, the outcome (with Aspergillus niger; in the experiment on Staphylococcus aureus; in [1]; in the experiment with Alternaria brassicae; in experiment [2]; in experiment [3]) was inactive. The result with Escherichia coli was inactive.

Take `O=C(c1ccc(O)cc1)c1nc2ccccc2c(=O)[nH]1`: the outcome (with Aspergillus niger; in the experiment with Staphylococcus aureus; in experiment [1]; in the experiment on Alternaria brassicae; in [2]; in [3]) was inactive. In the experiment on Escherichia coli, the outcome was inactive.

Consider `O=C(O)c1ccccc1-n1ncnc1Cc1ccc(O)cc1` [PENIPANOID A], for which, in the experiment on SMMC-7721, the pIC50 was 4.27. The result (in the experiment on Aspergillus niger; in the experiment with Staphylococcus aureus; in [1]; in the experiment on Alternaria brassicae; in experiment [2]; in experiment [3]) was inactive. For the same molecule, the outcome in the experiment with Escherichia coli was inactive.

Take `O=c1[nH]c(Cc2ccc(O)cc2)nc2ccccc12`: the outcome (in the experiment on Aspergillus niger; in the experiment with Staphylococcus aureus; in [1]; with Alternaria brassicae; in experiment [2]; in [3]) was inactive. The result with Escherichia coli was inactive. Also, the negative logarithm of the IC50 (pIC50) in the experiment with Bel-7402 is 4.70; in the experiment on A549, 4.76.
